Columns and labels:
Acinetobacter baumannii [1] = test: Antibacterial activity against Acinetobacter baumannii ATCC 17978 after 16 to 18 hrs by microbroth dilution method; type: functional
Method in brief: (§1)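 Broth microdilution in Mueller–Hinton broth following CLSI recommendations. Strains came from ATCC or CCUG collections or the authors' clinical isolates. Compounds were dissolved in DMSO as a 100 mg/ml stock and then diluted in culture medium. Inoculum was 5 × 10⁴ CFU/well. MIC was read after 16–18 h incubation at 35–37 °C.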

Aeromonas hydrophila = test: Antibacterial activity against Aeromonas hydrophila ATCC 7966 after 16 to 18 hrs by microbroth dilution method; type: functional; method in brief: as §1
[2] = system: Elizabethkingia meningoseptica; test: Antibacterial activity against Elizabethkingia meningoseptica CCUG 4310 after 16 to 18 hrs by microbroth dilution method; type: functional; method in brief: as §1
Escherichia coli = test: Antibacterial activity against Escherichia coli CCUGT after 16 to 18 hrs by microbroth dilution method; type: functional; method in brief: as §1
Klebsiella pneumoniae [3] = test: Antibacterial activity against Klebsiella pneumoniae ATCC 13833 after 16 to 18 hrs by microbroth dilution method; type: functional; method in brief: as §1
Pseudomonas aeruginosa [4] = test: Antibacterial activity against Pseudomonas aeruginosa ATCC 27853 after 16 to 18 hrs by microbroth dilution method; type: functional; method in brief: as §1
Bacillus subtilis = test: Antibacterial activity against Bacillus subtilis ATCC 6633 after 16 to 18 hrs by microbroth dilution method; type: functional; method in brief: as §1
Enterococcus faecalis = test: Antibacterial activity against Enterococcus faecalis ATCC 19433 after 16 to 18 hrs by microbroth dilution method; type: functional; method in brief: as §1
[5] = system: Staphylococcus epidermidis; test: Antibacterial activity against Staphylococcus epidermidis ATCC 14990 after 16 to 18 hrs by microbroth dilution method; type: functional; method in brief: as §1
Streptococcus pyogenes = test: Antibacterial activity against Streptococcus pyogenes ATCC 12344 after 16 to 18 hrs by microbroth dilution method; type: functional; method in brief: as §1
Acinetobacter baumannii [6] = test: Antibacterial activity against penicillin/expanded-spectrum cephalosporin/carbapenem/aztreonam/aminoglycoside/fluoroquinolone/fosfomycin/trimethoprim/sulfamethoxazole-resistant Acinetobacter baumannii AC-54/97 after 16 to 18 hrs by microbroth dilution method; type: functional
Method in brief: (§2)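 Broth microdilution MIC per CLSI in Mueller–Hinton broth. Inoculum 5 × 10⁴ CFU/well. Compounds dissolved in DMSO at 100 mg/ml, then diluted in culture medium. Plates incubated 16–18 h at 35–37 °C before reading the MIC. Strains were taken from ATCC or CCUG collections or from the authors' clinical isolate collection.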

[7] = system: Achromobacter xylosoxidans; test: Antibacterial activity against penicillin/expanded-spectrum cephalosporin/carbapenem/aminoglycoside-resistant Achromobacter xylosoxidans AX 22 after 16 to 18 hrs by microbroth dilution method; type: functional; method in brief: as §2
Alcaligenes faecalis = test: Antibacterial activity against expanded-spectrum cephalosporin/carbapenem/monobactam-resistant Alcaligenes faecalis 424/98 after 16 to 18 hrs by microbroth dilution method; type: functional; method in brief: as §2
Enterobacter cloacae = test: Antibacterial activity against penicillin/CEPH/carbapenem/aminoglycoside/fluoroquinolone-resistant Enterobacter cloacae VA-417/02 after 16 to 18 hrs by microbroth dilution method; type: functional; method in brief: as §2
Klebsiella pneumoniae [8] = test: Antibacterial activity against penicillin/expanded-spectrum cephalosporin/carbapenem/aminoglycoside/fluoroquinolone/trimethoprim/sulfamethoxazole-resistant Klebsiella pneumoniae 7023 after 16 to 18 hrs by microbroth dilution method; type: functional; method in brief: as §2
Pseudomonas aeruginosa [9] = test: Antibacterial activity against penicillin/expanded-spectrum cephalosporin/carbapenem/aminoglycoside-resistant Pseudomonas aeruginosa 101/1477 after 16 to 18 hrs by microbroth dilution method; type: functional; method in brief: as §2
Pseudomonas aeruginosa [10] = test: Antibacterial activity against penicillin/expanded-spectrum cephalosporin/carbapenem/monobactam/aminoglycoside/fluoroquinolone-resistant Pseudomonas aeruginosa VR-143/97 after 16 to 18 hrs by microbroth dilution method; type: functional; method in brief: as §2
[11] = system: Stenotrophomonas maltophilia; test: Antibacterial activity against penicillin/expanded-spectrum cephalosporin/carbapenem/monobactam/aminoglycoside/trimethoprim/sulfamethoxazole/fosfomycin-resistant Stenotrophomonas maltophilia 634/08 after 16 to 18 hrs by microbroth dilution method; type: functional; method in brief: as §2
[12] = Apparent permeability of the compound at pH 7.4 after 5 hrs by PAMPA; type: physicochemical
Method in brief: (§3)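 Parallel artificial membrane permeability assay run at physiological pH 7.4 and at alkaline pH 10.0, the duodenal-like condition, as a gastrointestinal permeability model. Apparent permeability (P_app) is reported in nm/s, together with the percentage of compound retained in the membrane.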

[13] = Apparent permeability of the compound at pH 10.0 after 5 hrs by PAMPA; type: physicochemical; method in brief: as §3
[14] = Apparent permeability of the compound assessed as membrane retention at pH 7.4 after 5 hrs by PAMPA; type: physicochemical; conditions: pH 7.4, 5 h; method in brief: as §3
[15] = Apparent permeability of the compound assessed as membrane retention at pH 10.0 after 5 hrs by PAMPA; type: physicochemical; conditions: pH 10, 5 h; method in brief: as §3

| SMILES | MIC (Acinetobacter baumannii [1]) [µg/mL] | MIC (Aeromonas hydrophila) [µg/mL] | MIC [2] [µg/mL] | MIC (Escherichia coli) [µg/mL] | MIC (Klebsiella pneumoniae [3]) [µg/mL] | MIC (Pseudomonas aeruginosa [4]) [µg/mL] | MIC (Bacillus subtilis) [µg/mL] | MIC (Enterococcus faecalis) [µg/mL] | MIC [5] [µg/mL] | MIC (Streptococcus pyogenes) [µg/mL] | also measured |
| --- | --- | --- | --- | --- | --- | --- | --- | --- | --- | --- | --- |
| C=C(C)CNC(=N)NCCCCCCCCNCCCCCCCCNC(=N)N.O=C(O)C(F)(F)F.O=C(O)C(F)(F)F.O=C(O)C(F)(F)F | > 256 | > 256 | > 256 | 128 | 256 | > 256 | 64 | 256 | 64 | 16 | – |
| N=C(N)NCCCCCCCCNCCCCCCCCNC(=N)NCc1ccccc1.O=C(O)C(F)(F)F.O=C(O)C(F)(F)F.O=C(O)C(F)(F)F | 64 | 64 | – | 8 | 16 | 64 | 4 | 16 | 4 | 1 | – |
| C#CCNC(=N)NCCCCCCCCNCCCCCCCCNC(=N)N.O=C(O)C(F)(F)F.O=C(O)C(F)(F)F.O=C(O)C(F)(F)F | 128 | 256 | > 256 | 16 | 32 | 256 | 4 | 16 | 4 | 2 | – |
| N=C(NCCCCCCCCNCCCCCCCCNC(=N)NCC1CC1)NCC1CC1.O=C(O)C(F)(F)F.O=C(O)C(F)(F)F.O=C(O)C(F)(F)F | > 256 | > 256 | > 256 | > 256 | > 256 | > 256 | > 256 | > 256 | > 256 | > 256 | – |
| N=C(N)NCCCCCCNCCCCCCNC(=N)NCC1CC1.O=C(O)C(F)(F)F.O=C(O)C(F)(F)F.O=C(O)C(F)(F)F | > 256 | > 256 | > 256 | > 256 | 256 | > 256 | > 256 | 16 | 256 | 32 | – |
| N=C(NCCCCCCCCN1CCCCCCCCNC(=N)NC1=O)NCC1CC1.O=C(O)C(F)(F)F.O=C(O)C(F)(F)F | 64 | – | – | – | 128 | > 256 | 4 | 32 | 8 | 32 | – |
| C/C=C/CNC(=N)NCCCCCCCCN1CCCCCCCCNC(=N)NC1=O.O=C(O)C(F)(F)F.O=C(O)C(F)(F)F | 32 | 64 | 128 | 64 | 32 | 256 | 4 | 8 | 4 | 2 | – |
| N=C(NCCCCCCCCN1CCCCCCCCNC(=N)NC1=O)NCC1CCC1.O=C(O)C(F)(F)F.O=C(O)C(F)(F)F | 32 | 64 | 256 | 64 | 32 | > 256 | 4 | 8 | 4 | 2 | – |
| C=C(C)CNC(=N)NCCCCCCCCN1CCCCCCCCNC(=N)NC1=O.O=C(O)C(F)(F)F.O=C(O)C(F)(F)F | 8 | 4 | 32 | 0.5 | 1 | 8 | 0.5 | 1 | 0.5 | 0.5 | MIC (Acinetobacter baumannii [6]): 4 µg/mL; MIC [7]: 8 µg/mL; MIC (Alcaligenes faecalis): 4 µg/mL; MIC (Enterobacter cloacae): 1 µg/mL; MIC (Klebsiella pneumoniae [8]): 1 µg/mL; MIC (Pseudomonas aeruginosa [9]): 8 µg/mL; MIC (Pseudomonas aeruginosa [10]): 8 µg/mL; MIC [11]: 4 µg/mL |
| C=CCNC(=N)NCCCCCCCCN1CCCCCCCCNC(=N)NC1=O.O=C(O)C(F)(F)F.O=C(O)C(F)(F)F | 64 | – | – | – | 128 | > 256 | 1 | 128 | 16 | 4 | – |
| C/C=C/CNC(=N)NCCCCCCN1CCCCCCCCNC(=N)NC1=O.O=C(O)C(F)(F)F.O=C(O)C(F)(F)F | 256 | > 256 | 256 | 256 | > 256 | > 256 | 16 | 32 | 16 | 32 | – |
| C=C(C)CNC(=N)NCCCCCCN1CCCCCCCCNC(=N)NC1=O.O=C(O)C(F)(F)F.O=C(O)C(F)(F)F | 256 | > 256 | > 256 | 256 | > 256 | > 256 | 16 | 64 | 16 | 8 | – |
| CCNC(=N)NCCCCCCN1CCCCCCCCNC(=N)NC1=O.O=C(O)C(F)(F)F.O=C(O)C(F)(F)F | > 256 | > 256 | > 256 | > 256 | > 256 | > 256 | 64 | 128 | 32 | 16 | – |
| C#CCNC(=N)NCCCCCCN1CCCCCCCCNC(=N)NC1=O.O=C(O)C(F)(F)F.O=C(O)C(F)(F)F | > 256 | > 256 | > 256 | > 256 | > 256 | > 256 | 64 | 128 | 32 | 16 | – |
| CC(C)=CCNC(=N)NCCCCCCN1CCCCCCCCNC(=N)NC1=O.O=C(O)C(F)(F)F.O=C(O)C(F)(F)F | 256 | > 256 | > 256 | 256 | > 256 | > 256 | 64 | 16 | 16 | 8 | – |
| CN(CCCCCCCCNCCCCCCCCNC(=N)N)C(=N)NCC1CC1.O=C(O)C(F)(F)F.O=C(O)C(F)(F)F.O=C(O)C(F)(F)F | 256 | > 256 | 32 | > 256 | 8 | 8 | 256 | 4 | 8 | 8 | – |
| C#CCNC(=N)N(C)CCCCCCCCNCCCCCCCCNC(=N)N.O=C(O)C(F)(F)F.O=C(O)C(F)(F)F.O=C(O)C(F)(F)F | 256 | > 256 | 64 | > 256 | 16 | 32 | 256 | 8 | 16 | 16 | – |
| CN(CCCCCCCCNCCCCCCCCNC(=N)N)C(=N)NCc1ccccc1.O=C(O)C(F)(F)F.O=C(O)C(F)(F)F.O=C(O)C(F)(F)F | 128 | 256 | 64 | > 256 | 32 | 32 | > 256 | 16 | 32 | 16 | – |
| O=C(N[C@H](CO)[C@H](O)c1ccc([N+](=O)[O-])cc1)C(Cl)Cl [CHLORAMPHENICOL] | – | – | – | – | – | – | – | – | – | – | Papp at 5 h [12]: 0.03 ×10⁻⁶ cm/s; Papp at 5 h [13]: 0.057 ×10⁻⁶ cm/s; Papp [14]: 0%; Papp [15]: 0% |
| CO[C@H]1/C=C/O[C@@]2(C)Oc3c(C)c(O)c4c(O)c(c5c(nc6cc(C)ccn65)c4c3C2=O)NC(=O)/C(C)=C\C=C\[C@H](C)[C@H](O)[C@@H](C)[C@@H](O)[C@@H](C)[C@H](OC(C)=O)[C@@H]1C [RIFAXIMIN] | – | – | – | – | – | – | – | – | – | – | Papp at 5 h [12]: 0.006 ×10⁻⁶ cm/s; Papp at 5 h [13]: 0.012 ×10⁻⁶ cm/s; Papp [14]: 0%; Papp [15]: 0% |

Reference: ChEMBL document CHEMBL3352312, “Synthesis of linear and cyclic guazatine derivatives endowed with antibacterial activity” (Bioorg Med Chem Lett, 2014)
